Only some compounds are listed: those with a hit (about 3.7% of all), similar ones and a draw of the others.
GAA850 FXN act – FXN promoter activators, primary screen, cell-based, luciferase luminescence, HEK293 lucGAA850 | HEK293 lucGAA850 FXN promoter luciferase reporter, 24 h; percent of 10 µM SAHA response | activation, % at 6 µM | hit rate 0.56% among 360,000;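 active means activation above the average of all compounds screened plus 3 SD, cutoff fixed separately per campaign, cut at about 7.5% in these data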;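 further: 0% = DMSO wells and 100% = 10 µM SAHA wells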
SR-BI DiI-HDL act – activators of SR-BI mediated DiI-HDL uptake, primary screen, ldlA[mSR-BI] CHO cells, DiI fluorescence; hit rate 0.096% among 320,000; AID 504775, 2011; activation, % at 12.5 µM; 3 h; 100 = double the neutral-control signal;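 active means mean replicate activation of at least 60% and every replicate at or above 60%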;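 further: 0% = median plate neutral-control signal and 100% = twice that signal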
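Assay system: CHO ldlA[mSR-BI] cells, LDL receptor-null, SR-BI overexpressing; medium: Ham's F12 with 0.5% BSA, HEPES 25 mM, pH 7.4; also added: DiI-HDL 10 µg/mL; timing: 3 h uptake period with compound, 37 °C; signal: DiI fluorescence, bottom read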
AHR act – AHR activators, primary screen, cell-based, luminescence, luciferase reporter, human; AHR-responsive luciferase reporter cells; Aryl hydrocarbon receptor (Homo sapiens), P35869; AID 2796, 2010; activation, % at 5 µM; hit rate 2.5% among 320,000; in the data active means activation above about 47%;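 further: 0% = vehicle wells and 100% = reference agonist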
Target sequence (P35869 whole entry, looked up): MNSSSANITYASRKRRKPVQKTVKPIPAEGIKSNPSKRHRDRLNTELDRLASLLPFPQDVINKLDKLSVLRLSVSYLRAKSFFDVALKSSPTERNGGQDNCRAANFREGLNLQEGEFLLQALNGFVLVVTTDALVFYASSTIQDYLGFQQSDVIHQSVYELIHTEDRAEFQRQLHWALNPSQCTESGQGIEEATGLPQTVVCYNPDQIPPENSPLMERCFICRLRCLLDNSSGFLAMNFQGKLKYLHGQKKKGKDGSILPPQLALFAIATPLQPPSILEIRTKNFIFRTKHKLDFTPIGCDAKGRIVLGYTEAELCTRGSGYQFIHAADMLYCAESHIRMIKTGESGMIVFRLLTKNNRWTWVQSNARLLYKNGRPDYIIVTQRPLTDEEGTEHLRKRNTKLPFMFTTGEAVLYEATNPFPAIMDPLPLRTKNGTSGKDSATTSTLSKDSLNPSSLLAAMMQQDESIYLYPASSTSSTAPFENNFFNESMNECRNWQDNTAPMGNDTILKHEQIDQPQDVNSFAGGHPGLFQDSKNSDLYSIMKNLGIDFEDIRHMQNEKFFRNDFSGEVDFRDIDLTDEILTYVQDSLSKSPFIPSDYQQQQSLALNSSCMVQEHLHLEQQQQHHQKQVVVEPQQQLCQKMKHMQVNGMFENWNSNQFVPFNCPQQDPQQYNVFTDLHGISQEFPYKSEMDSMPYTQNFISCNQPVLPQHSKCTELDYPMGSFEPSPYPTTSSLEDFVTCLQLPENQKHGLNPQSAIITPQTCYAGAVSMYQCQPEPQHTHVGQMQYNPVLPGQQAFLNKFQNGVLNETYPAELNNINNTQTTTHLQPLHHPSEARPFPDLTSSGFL
GASC-1 inh – inhibitors of GASC-1 histone demethylase, primary screen, biochemical, fluorescence, DELFIA europium | GST-JMJD2C(1-420) H3K9me3 demethylation | inhibition, % at 2.35 µM | hit rate 0.069% among 330,000 | AID 2099, 2009;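 active means more than half of a compound's replicate wells show inhibition beyond 50%, single wells judged on their own value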;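 further: signal counts dimethyl H3K9 product captured on neutravidin plate; 0% = median of DMSO wells and 100% = 0.3 times that DMSO median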
SR-BI DiI inh – inhibitors of SR-BI mediated HDL lipid uptake, primary screen, ldlA[mSR-BI] cells, fluorescence, single point; Scavenger receptor class B member 1 (Mus musculus), Q61009; ldlA[mSR-BI] CHO cells, DiI-HDL uptake fluorescence, 3 h; inhibition, % at 12.5 µM; hit rate 0.96% among 320,000; AID 488896, 2010;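 active means mean replicate inhibition of at least 70% and a set share of replicates each scoring 70 or more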;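 further: 0% = median of neutral control wells and 100% = median of positive control wells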
AHR act cf – AHR activators, confirmation, cell-based, luminescence, luciferase reporter, human; activation, % at 9 µM; shares compounds with AHR act; hit rate 87% among 2,300; human cells, AHR-responsive luciferase reporter; in the data active means activation above about 49%;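 further: HepG2 hepatoma cells carrying a DRE-driven firefly luciferase reporter; 0% = vehicle wells and 100% = reference agonist wells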
PXR counter – human PXR activators, counter-screen for AHR activator project, cell-based, luciferase luminescence. shares compounds with AHR act. cell-based PXR reporter. activation, % at 11.6 µM. hit rate 88% among 2,300; in the data active means activation above about 11%;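 further: human hepatoma DPX-2 cells expressing full-length human PXR; 0% = DMSO and 100% = reference agonist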
An asterisk follows results filed as active; u = inconclusive; x = no result shown.

SMILES	GAA850 FXN act	SR-BI DiI-HDL act	AHR act	GASC-1 inh	SR-BI DiI inh	AHR act cf	PXR counter
Nc1c(C(=O)c2ccc(F)cc2)oc2ccccc12	5.5	-10.8	92.2*	-2.7	10.7	155.9*	16.5*
Cc1nnsc1C(=O)Nc1ccc(Cl)cc1	0.8	15.5	105.5*	0.9	-15.5	63.7*	25.6*
COc1cc(NC(=O)c2cc(-c3ccco3)on2)c(OC)cc1Cl	-0.5	-12.1	41.2	1.8	12.1	x	x
CCN1CCn2c3c(c4cc(Cl)ccc42)CCCC31 (stereo not given)	1.7	-10.0	118.1*	6.8	47.2	61.7*	48.4*
O=c1c(Cl)c2oc3ccccc3nc-2c2ccccc12	1.2	-4.3	81.0*	1.7	4.3	122.8*	15.8*
C/C(=N\Nc1cc(N2CCOCC2)ncn1)c1ccccc1	5.5	-5.8	89.4*	20.4	5.8	26.0	49.6*
O=C(OCC(=O)N1CCN(C(=O)c2ccco2)CC1)c1ccc(Cl)nc1	0.7	5.3	-0.9	-6.7	-5.3	x	x
COc1ccc(CNC(=O)C(OC(=O)c2ccco2)c2ccccc2)cc1 (stereo not given)	0.2	1.5	-0.8	-7.0	-1.5	x	x
CC(=O)Nc1ccc(C(=O)Cn2c3[n+](c4c(F)c(F)ccc42)CCCCC3)cc1	2.2	-0.9	-0.7	3.6	0.9	x	x
CCOc1ccc(C(=O)NCC(=O)Nc2ccc3c(c2)OCO3)cc1OCC	1.3	-6.9	x	x	6.9	x	x
Cc1ccc2[nH]c3c(=O)n4c(nc3c2c1)SCC4	-0.5	-14.8	123.2*	0.6	14.8	149.9*	31.2*
CCCCOc1ccc([N+](=O)[O-])cc1C(=O)O	0.6	20.1	1.9	-17.0	-20.1	x	x
CCOc1cc2c(cc1OC)C(NC(=O)c1ccco1)CC2=O (stereo not given)	2.1	7.2	1.9	11.1	-7.2	x	x
CC(C)Cc1nnc(NC(=O)c2ccc3c(c2)OCCO3)s1	1.5	-13.9	-1.0	9.3	13.9	x	x
c1ccc(-c2cc3cc4c(cc3cn2)OCO4)cc1	1.8	-12.6	122.9*	-2.4	12.6	67.4*	90.4*
CC(=O)Nc1cc(-c2nn3c(C)nnc3s2)ccc1C	1.6	8.7	99.0*	0.4	-8.7	88.6*	11.1*
COc1ccccc1-c1cn(-c2ccccc2)c(=S)[nH]1	0.3	12.5	112.0*	0.1	-12.5	108.7*	105.1*
Cc1[nH]c2ccccc2c1/C=C/C(=O)c1ccccc1	2.5	-63.4	129.3*	-3.9	63.4	123.3*	72.6*
Cc1nc(N)nc(Nc2ccc(C#N)cc2)c1Br	3.1	x	1.3	6.3	x	x	x
CCOC(=O)COc1ccc(S(=O)(=O)NC2CC2)cc1	1.0	19.5	-1.7	-7.0	-19.5	x	x
Cc1cc(C)c2nc(-c3cccnc3)cc(C(=O)NC(C)c3cnn(C)c3C)c2c1 (stereo not given)	-1.1	-20.6	7.1	9.4	20.6	x	x
N#C/C(=C\c1ccc(Sc2ccccc2)o1)c1nc2ccccc2[nH]1	5.0	-9.1	145.3*	20.1	9.1	121.9*	151.1*
Cc1ccc2ncc(NC(=O)c3ccc(F)cc3)c(=O)n2c1	1.2	9.0	2.2	-8.9	-9.0	x	x
Cc1nc(N2CCOCC2)c2oc3ccccc3c2n1	-1.3	10.1	99.5*	10.7	-10.1	92.3*	24.2*
COc1cc2cnc(-c3ccccc3)cc2cc1OC	6.0	-31.1	113.9*	3.3	31.1	122.2*	14.3*
SMILES	GAA850 FXN act	SR-BI DiI-HDL act	AHR act	GASC-1 inh	SR-BI DiI inh	AHR act cf	PXR counter
Cc1c(/C=N/NC(=O)COc2ccccc2[N+](=O)[O-])c2ccccc2n1C	1.2	-34.6	81.2*	8.0	34.6	95.4*	100.5*
O=C(CCS(=O)(=O)c1ccccc1)OCc1ccc([N+](=O)[O-])cc1	1.2	10.2	-1.2	14.6	-10.2	x	x
CN(C)S(=O)(=O)c1ccc(N2CCCC2)c(C(=O)Nc2ccc(F)cc2F)c1	1.1	31.2	4.0	1.2	-31.2	x	x
CCCCc1cc(=O)oc2cc(C)cc(OCC(=O)NCc3cccnc3)c12	-0.6	-15.8	16.9	u	15.8	x	x
O=c1nc(Nc2ccc(Br)cc2)sc2ccc([N+](=O)[O-])cc12	0.1	-13.1	95.6*	-11.5	13.1	101.7*	x
OCCCn1c(C2CCCN2c2nc(-c3ccc(F)cc3)cs2)nc2cc(C(F)(F)F)ccc21 (stereo not given)	1.2	-31.3	19.3	-12.9	31.3	x	x
CC(C)=CCN1CCN(Cc2cc(C(C)C)n[nH]2)CC1CCO (stereo not given)	-1.6	5.9	-0.2	-9.8	-5.9	x	x
Cc1c(C(=O)NCc2ccccn2)oc2c(Cl)cccc12	3.2	-6.0	87.3*	2.7	6.0	132.1*	50.1*
O=C(N/N=C/c1ccc2c(c1)OCO2)c1ccc(Br)o1	5.5	-23.1	174.7*	-0.6	23.1	120.2*	21.5*
Cc1ccc(NC(=O)Nc2cnc3ccccc3c2)cc1	3.6	x	93.2*	0.6	x	103.5*	22.3*
c1ccc(-c2nc(-c3cccnc3)cs2)cc1	1.9	x	x	-1.7	x	x	x
O=C(Nc1nc2c(Br)cccc2s1)C1CC1	-1.3	24.5	132.1*	0.8	-24.5	96.8*	17.9*
COc1ccc(/C=N/n2c(=O)[nH]c3c([nH]c4ccc(Cl)cc43)c2=O)cc1CN1CCCCC1	0.3	16.4	17.1	-0.7	-16.4	x	x
O=c1c2ccccc2nc(/C=C/c2cccc([N+](=O)[O-])c2)n1CCO	1.1	-19.4	105.9*	-4.4	19.4	68.9*	21.0*
CCCCNc1c(-c2ccc(OC)c(SC3CCCCC3)c2)nc2cc(C)ccn12	2.8	-33.3	29.4	2.3	33.3	x	x
Cc1ccc2oc(-c3cccc(N)c3)nc2c1	3.9	-4.7	110.1*	13.6	4.7	106.7*	10.1*
CCCOc1ccc(N2C(=O)CC(N3CCN(C(=O)c4ccco4)CC3)C2=O)cc1 (stereo not given)	-3.2	11.0	-2.0	-5.1	-11.0	x	x
O=C(Nc1cccc(Cl)c1)c1ccc(NCC2CCCO2)c([N+](=O)[O-])c1 (stereo not given)	2.5	-59.0	91.5*	8.0	59.0	5.5	30.5*
COc1ccc(NC(=O)Nc2ccncc2)c(OC)c1	1.2	-5.1	18.2	-1.5	5.1	x	x
O=C(N/N=C/c1cc(Br)cc(Br)c1O)c1cccc(S(=O)(=O)N2CCOCC2)c1	1.8	x	1.8	4.2	x	x	x

Source: PubChem BioAssay (several laboratories)
